ChEMBL document CHEMBL4428026, “Discovery of New Monocarbonyl Ligustrazine-Curcumin Hybrids for Intervention of Drug-Sensitive and Drug-Resistant Lung Cancer” (J Med Chem, 2016)
Calls of active or inactive are those of the source. The calls are words filed in the database; no cut-off is given here.

Legend:
A549/CDDP [1] = assay: Anticancer activity against human A549/CDDP cells xenografted in BALB/c nude mouse assessed as tumor growth inhibition at 40 mg/kg, ip administered daily for 15 consecutive days measured every 3 days; assay type: functional; conditions: 15 days, read-out: TGI
Method in brief: (§1)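 Both sexes of athymic BALB/c nude mice (4-5 weeks) were inoculated subcutaneously with A549/DDP cells (1 × 10^7/mouse). Once tumors reached 180-200 mm3, mice were randomized (n = 8). They received ip dosing daily for 15 consecutive days, with vehicle PBS/DMSO/cremophor-EL (8:1:1). Tumors were measured by caliper and volume was taken as width2 × length/2. Growth inhibition was taken from tumor weight (w/w).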

A549 [2] = assay: Induction of ROS generation in human A549 cells 2.1 to 4.2 uM after 60 mins by DHE staining-based fluorescence assay; assay type: functional, cell-based
Method in brief: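 A549 or A549/DDP cells were treated in triplicate for 60 min with vehicle DMSO (0.1%, v/v) or a range of compound concentrations. Cells were stained with dihydroethidium, and intracellular ROS fluorescence was read on a microplate reader at 300 and 610 nm. Three independent experiments were run.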

A549 [3] = assay: Induction of apoptosis in human A549 cells at 2.1 to 4.2 uM after 24 hrs by annexin V-FITC/propidium iodide staining-based flow cytometry; assay type: functional, cell-based
Method in brief: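 Cells were seeded at 1 × 10^5/well and treated 24 h with DMSO (1%) or compound. They were then washed in PBS, stained with FITC-Annexin V and propidium iodide, and apoptotic fractions were quantified by flow cytometry.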

[4] = Toxicity in BALB/c nude mouse xenografted with human A549/CDDP cells assessed as body weight at 20 mg/kg, ip administered daily for 15 consecutive days measured on day 1 (reference value: 19.3 +/- 1.55 g); assay type: organism-based; conditions: in vivo
A549/CDDP [5] = assay: Effect on NFkappaB expression in human A549/CDDP cells at 0.6 to 1.2 uM after 24 hrs by Western blot method; assay type: functional, cell-based
Method in brief: (§2)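 Cells were plated at 1 × 10^6/well overnight, then treated 24 h with vehicle DMSO (0.1%, v/v) or compound (A549, 2.1 or 4.2 µM; A549/DDP, 0.6 or 1.2 µM). Lysis was at 4 °C. Lysates were run on SDS-PAGE (7.5% gel, 20 µg/lane) and immunoblotted with ECL detection; phospho-Akt Ser473 and phospho-ERK Thr202/Tyr204 were probed. Bands were normalized to GAPDH (TrxR, Trx) or β-actin. Three independent experiments were run.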

[6] = Acute toxicity in ICR mouse assessed as survival at 400 mg/kg, ip measured on day 14; assay type: organism-based; conditions: in vivo
Method in brief: (§3)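 Male and female ICR mice (7 weeks), randomized, 10 per group, given one intraperitoneal dose at 200, 250, 300, 350, 400 or 450 mg/kg. Animals were watched for abnormal behaviour and deaths up to two weeks. Deaths were tallied at 1 h, 4 h, day 3 and days 4-14, with survival on day 14. LD50 was calculated with 95% confidence limits.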

A549 [7] = assay: Decrease in Trx expression in human A549 cells at 2.1 to 4.2 uM after 24 hrs by Western blot method; assay type: functional, cell-based; method in brief: as §2
A549/CDDP [8] = assay: Decrease in P-gp mRNA level in human A549/CDDP cells at 0.6 to 1.2 uM after 24 hrs by RT-PCR method; assay type: functional, cell-based
Method in brief: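 A549/DDP cells (1 × 10^6) were treated with vehicle or 0.6 or 1.2 µM compound for 24 h. Total RNA was reverse-transcribed with oligo dT primers. ABCB1 transcripts were quantified by real-time RT-PCR relative to GAPDH and expressed as fold of the 0.1% DMSO control. Three independent experiments were run.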

[9] = Cytotoxicity against NHBE cells after 72 hrs by MTT assay; assay type: cell-based; conditions: Homo sapiens
Method in brief: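 Cells (A549, A549/DDP, SPC-A-1, LTEP-G-2, non-tumor bronchial epithelial HBE) were exposed in triplicate to vehicle or compound for 72 h. MTT (5 mg/mL in PBS) was then added for 4 h, formazan was dissolved in DMSO, and absorbance was read at 570 nm. IC50 values were derived from viability.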

[10] = Toxicity in BALB/c nude mouse xenografted with human A549/CDDP cells assessed as body weight at 40 mg/kg, ip administered daily for 15 consecutive days measured on day 15 (reference value: 21 +/- 1.28 g); assay type: organism-based; conditions: in vivo
Method in brief: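 Athymic BALB/c nude mice of both sexes, 4-5 weeks, inoculated subcutaneously with A549/DDP cells (1 × 10^7/mouse). Once tumors reached 180-200 mm3, mice were randomized and given ip dosing daily for 15 consecutive days. Vehicle was PBS/DMSO/cremophor-EL (8:1:1), given at the same volume to controls. Body weight was recorded on day 1 and day 15. Reported as mean ± SD, n = 8.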

A549 [11] = assay: Effect on NFkappaB expression in human A549 cells at 2.1 to 4.2 uM after 24 hrs by Western blot method; assay type: functional, cell-based; method in brief: as §2
[12] = Acute toxicity in ICR mouse assessed as mortality at 200 to 400 mg/kg, ip measured at 4 hr post treatment; assay type: organism-based; conditions: in vivo; method in brief: as §3
A549/CDDP [13] = assay: Effect on ERK expression in human A549/CDDP cells at 0.6 to 1.2 uM after 24 hrs by Western blot method; assay type: functional, cell-based; method in brief: as §2
[14] = biological target: RAC-alpha serine/threonine-protein kinase (Homo sapiens) (UniProt P31749); assay: Inhibition of Akt phosphorylation in human A549/CDDP cells at 0.6 to 1.2 uM after 24 hrs by Western blot method; assay type: cell-based; method in brief: as §2
Chain of RAC-alpha serine/threonine-protein kinase (Homo sapiens) (P31749 whole entry): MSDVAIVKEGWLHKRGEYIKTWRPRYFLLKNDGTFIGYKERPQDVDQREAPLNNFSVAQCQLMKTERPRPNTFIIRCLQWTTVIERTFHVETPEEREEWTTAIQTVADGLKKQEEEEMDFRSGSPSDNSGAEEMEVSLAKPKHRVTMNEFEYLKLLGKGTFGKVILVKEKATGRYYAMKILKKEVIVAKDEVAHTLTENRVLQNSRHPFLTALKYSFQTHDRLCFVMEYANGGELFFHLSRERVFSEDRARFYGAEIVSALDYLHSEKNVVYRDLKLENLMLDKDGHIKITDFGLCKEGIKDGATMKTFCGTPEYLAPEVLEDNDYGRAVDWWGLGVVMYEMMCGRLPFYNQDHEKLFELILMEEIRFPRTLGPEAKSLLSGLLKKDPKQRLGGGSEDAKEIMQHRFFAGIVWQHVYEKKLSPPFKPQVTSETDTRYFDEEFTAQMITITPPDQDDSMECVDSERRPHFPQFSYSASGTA

A549/CDDP [15] = assay: Induction of ROS generation in human A549/CDDP cells 0.6 to 1.2 uM after 60 mins by DHE staining-based fluorescence assay in presence of NAC; assay type: functional, cell-based
[16] = Acute toxicity in ICR mouse assessed as survival at 350 mg/kg, ip measured on day 14; assay type: organism-based; conditions: in vivo; method in brief: as §3
A549/CDDP [17] = assay: Anticancer activity against human A549/CDDP cells xenografted in BALB/c nude mouse assessed as tumor growth inhibition at 20 mg/kg, ip administered daily for 15 consecutive days measured every 3 days; assay type: functional; conditions: read-out: TGI; method in brief: as §1
Thioredoxin reductase = Thioredoxin reductase (Homo sapiens, UniProt Q16881+Q9NNW7+Q86VQ6); assay: Inhibition of thioredoxin reductase in human A549 cells by DTNB dye based microplate spectrophotometry; assay type: cell-based
Method in brief: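 A549 or A549/DDP cells were treated with varying compound concentrations for 24 h, then harvested, homogenized and centrifuged. Protein (50 µg) was reacted in triplicate with NADPH and DTNB in TE buffer at 37 °C for 1 h, and TNB was read at 412 nm. Activity was taken from a purified-TrxR standard curve, and IC50 was derived.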

A549/CDDP [18] = assay: Induction of apoptosis in human A549/CDDP cells assessed as increase in cleaved PARP level at 0.6 to 1.2 uM after 24 hrs by Western blot method; assay type: functional, cell-based; method in brief: as §2
[19] = Acute toxicity in ip dosed ICR mouse assessed as mortality measured up to 2 weeks; assay type: organism-based; conditions: in vivo; method in brief: as §3
A549 [20] = assay: Induction of apoptosis in human A549 cells assessed as increase in cleaved caspase 3 level at 2.1 to 4.2 uM after 24 hrs by Western blot method; assay type: functional, cell-based; method in brief: as §2
A549/CDDP [21] = assay: Inhibition of NFkappaB phosphorylation in human A549/CDDP cells at 0.6 to 1.2 uM after 24 hrs by Western blot method; assay type: cell-based; method in brief: as §2

In the case of `COc1cc(/C=C/C(=O)/C=C/c2nc(C)c(C)nc2C)ccc1O`, the inhibition in vivo at 40 mg/kg (A549/CDDP [1]) is reported as 67%, the Activity (A549 [2]) is reported as “Active” and the Activity (A549 [3]) is reported as “Active”. For the same compound, the Activity [4] was 18.3 g, the Activity (A549/CDDP [5]) was “inactive” and the survival at 14 day [6] was 10%. For the same compound, the Activity (A549 [7]) was “Active”, the Activity (A549/CDDP [8]) was “Active” and the IC50 [9] was 21.3 µM. The Activity [10] was 19.6 g, the Activity (A549 [11]) was “inactive” and the Activity [12] was “Non-Toxic”. The Activity (A549/CDDP [13]) was “inactive”, the inhibition [14] was “Active” and the Activity (A549/CDDP [15]) was “inactive”. It also gave a survival at 14 day [16] of 30%, an inhibition in vivo at 20 mg/kg (A549/CDDP [17]) of 36% and an IC50 (Thioredoxin reductase) of 1.49 µM. The Activity (A549/CDDP [18]) was “Active”, the LD50 at 336 h [19] was 285 mg/kg and the Activity (A549 [20]) was “Active”. For the same compound, the inhibition (A549/CDDP [21]) was “Active”.
